{"source": "ChEMBL document CHEMBL4382240", "about": "“Discovery of novel 2,5-dihydroxyterephthalamide derivatives as multifunctional agents for the treatment of Alzheimer's disease” (Bioorg Med Chem, 2018)", "key": {"[1]": {"experiment": "Anti-inflammatory activity in […] cells assessed as inhibition of LPS-stimulated NO release at 10 uM preincubated for 30 mins followed by LPS stimulation and measured after 24 hrs by Griess reagent based assay relative to control", "type": "functional", "settings": "BV-2", "outline": "(§1)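 BV-2 cells cultured 24 h in DMEM (10% FBS, glutamine, pyruvate, pen/strep) at 37 °C, 5% CO2. Compound (DMSO stock diluted in PBS) added 30 min before LPS (1.0 µg/mL), then 24 h. Nitrite in supernatant measured by Griess reagent for 10 min at room temperature, A540, against a NaNO2 standard curve. Triplicate wells; mean ± SD of three independent experiments.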"}, "[2]": {"molecular_target": "T1, Amyloid-beta precursor protein (Homo sapiens, UniProt P05067)", "T1 sequence (P05067 whole entry)": "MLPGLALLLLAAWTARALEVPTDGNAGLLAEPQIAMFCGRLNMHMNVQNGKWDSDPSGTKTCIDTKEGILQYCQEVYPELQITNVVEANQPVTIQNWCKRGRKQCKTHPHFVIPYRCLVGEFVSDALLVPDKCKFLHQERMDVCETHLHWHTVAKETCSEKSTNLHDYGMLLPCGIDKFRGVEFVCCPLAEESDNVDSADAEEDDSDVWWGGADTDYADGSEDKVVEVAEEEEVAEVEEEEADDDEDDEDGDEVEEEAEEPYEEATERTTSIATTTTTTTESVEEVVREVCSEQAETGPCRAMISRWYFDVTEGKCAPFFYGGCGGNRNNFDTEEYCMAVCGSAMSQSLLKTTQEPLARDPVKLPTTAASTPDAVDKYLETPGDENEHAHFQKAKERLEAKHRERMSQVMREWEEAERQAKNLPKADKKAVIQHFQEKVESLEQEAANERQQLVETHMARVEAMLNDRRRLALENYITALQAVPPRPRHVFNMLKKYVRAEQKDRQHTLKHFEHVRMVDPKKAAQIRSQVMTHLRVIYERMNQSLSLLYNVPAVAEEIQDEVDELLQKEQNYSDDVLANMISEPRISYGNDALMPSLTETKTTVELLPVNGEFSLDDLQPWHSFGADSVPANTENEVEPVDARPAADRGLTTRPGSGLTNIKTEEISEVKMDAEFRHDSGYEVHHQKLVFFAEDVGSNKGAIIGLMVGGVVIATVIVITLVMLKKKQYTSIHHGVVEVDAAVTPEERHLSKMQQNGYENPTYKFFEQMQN", "experiment": "Inhibition of human amyloid beta (1 to 42) self-induced aggregation after 24 hrs by Thioflavin T based fluorometric assay", "outline": "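Self-induced Aβ1-42 aggregation (25 µM peptide) in phosphate buffer, pH 7.4, for 24 h at 37 °C with varying compound concentrations. Aggregation read by ThT fluorescence (5 µM ThT, glycine-NaOH pH 8.5).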"}, "[3]": {"experiment": "Metal chelating activity assessed as mole fraction of compound required to show 1:2 stoichiometry for compound -Cu2+ complex at 37.5 uM after 30 mins by UV spectrometry method", "outline": "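Molar-ratio titration in methanol: compound fixed at 37.5 µM final, CuCl2 varied from 3.75 to 150 µM final. Spectra corrected by subtracting CuCl2 and compound alone. Absorbance at 274 nm plotted against mole fraction; stoichiometry taken from where the straight lines intersect.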"}, "[4]": {"molecular_target": "Acetylcholinesterase (Electrophorus electricus) (UniProt O42275)", "sequence (O42275 24-633 limits assumed)": "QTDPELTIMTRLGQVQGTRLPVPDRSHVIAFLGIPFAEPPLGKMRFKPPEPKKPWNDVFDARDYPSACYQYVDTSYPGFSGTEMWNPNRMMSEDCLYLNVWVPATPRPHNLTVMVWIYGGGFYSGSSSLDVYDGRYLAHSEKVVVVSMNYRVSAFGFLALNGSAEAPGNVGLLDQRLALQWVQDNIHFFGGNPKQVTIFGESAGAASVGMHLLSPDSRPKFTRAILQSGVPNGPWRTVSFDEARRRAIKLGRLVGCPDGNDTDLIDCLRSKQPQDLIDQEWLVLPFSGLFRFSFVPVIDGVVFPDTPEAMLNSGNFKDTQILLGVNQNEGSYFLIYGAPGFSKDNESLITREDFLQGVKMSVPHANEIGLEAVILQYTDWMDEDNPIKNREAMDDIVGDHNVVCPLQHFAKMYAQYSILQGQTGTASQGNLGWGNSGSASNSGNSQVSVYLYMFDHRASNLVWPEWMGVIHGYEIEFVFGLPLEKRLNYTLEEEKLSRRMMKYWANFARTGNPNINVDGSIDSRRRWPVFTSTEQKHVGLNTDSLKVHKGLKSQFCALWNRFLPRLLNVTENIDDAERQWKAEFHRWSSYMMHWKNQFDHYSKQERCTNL", "experiment": "Mixed-type inhibition of electric eel AChE at 2.5 to 10 uM preincubated for 15 mins followed by varying levels of acetylthiocholine iodide substrate addition by Lineweaver-Burk plot analysis"}, "[5]": {"experiment": "Metal chelating activity assessed as compound-Cu2+ complex formation at 37.5 uM after 30 mins by UV spectrometry method", "outline": "(§2)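 Compound and metal salt (CuCl2, ZnCl2, FeSO4 or AlCl3), each 37.5 µM final in methanol, incubated 30 min at room temperature. UV-vis spectra recorded from 200 to 600 nm and compared with the compound alone.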"}, "[6]": {"molecular_target": "T1, Amyloid-beta precursor protein", "experiment": "Disaggregation of self-induced preformed fibrils of human amyloid beta (1 to 42) at 25 uM after 24 hrs by Thioflavin T based fluorometric assay relative to control", "outline": "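Aβ1-42 diluted in HEPES buffer (20 mM, pH 6.6, 150 mM NaCl) and pre-aggregated 24 h at 37 °C. Compound (25 µM) then added for another 24 h at 37 °C on a sealed plate. Remaining fibrils read by ThT fluorescence in glycine-NaOH, pH 8.5. Triplicate; three independent experiments.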"}, "[7]": {"species": "Homo sapiens", "experiment": "Anti-inflammatory activity in […] cells assessed as inhibition of LPS-stimulated TNFalpha release at 0.5 uM preincubated for 30 mins followed by LPS stimulation and measured after 24 hrs by ELISA", "type": "functional, cell-based", "outline": "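Confluent BV-2 cells in DMEM preincubated 30 min with compound, tested over 0.5–10 µM, then stimulated with LPS (1.0 µg/mL) for 24 h. Released TNF-α measured by ELISA following kit instructions. Triplicate wells; mean ± SD of three independent experiments.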"}, "[8]": {"molecular_target": "T2, Acetylcholinesterase (Rattus norvegicus, UniProt P37136)", "T2 sequence (P37136 whole entry)": "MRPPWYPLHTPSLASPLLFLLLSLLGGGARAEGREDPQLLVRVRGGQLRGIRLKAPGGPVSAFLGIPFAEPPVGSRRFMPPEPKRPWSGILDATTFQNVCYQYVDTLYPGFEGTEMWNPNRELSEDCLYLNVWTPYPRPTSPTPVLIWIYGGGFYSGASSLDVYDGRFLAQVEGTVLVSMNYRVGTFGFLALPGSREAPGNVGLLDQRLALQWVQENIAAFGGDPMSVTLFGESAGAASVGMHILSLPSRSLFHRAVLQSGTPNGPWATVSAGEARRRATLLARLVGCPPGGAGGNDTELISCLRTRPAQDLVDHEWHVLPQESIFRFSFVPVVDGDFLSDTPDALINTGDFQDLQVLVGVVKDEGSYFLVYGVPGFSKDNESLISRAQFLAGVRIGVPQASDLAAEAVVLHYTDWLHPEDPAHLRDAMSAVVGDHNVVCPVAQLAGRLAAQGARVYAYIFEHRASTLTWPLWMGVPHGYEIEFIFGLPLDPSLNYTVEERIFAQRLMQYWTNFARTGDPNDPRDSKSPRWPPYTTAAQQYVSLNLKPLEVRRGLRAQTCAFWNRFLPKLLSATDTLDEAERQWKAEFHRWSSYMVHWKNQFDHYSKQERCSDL", "experiment": "Inhibition of rat cortex AChE using acetylthiocholine iodide as substrate after 15 mins by Ellman's method"}, "[9]": {"experiment": "Inhibition of Cu2+ induced human amyloid beta (1 to 42) aggregation at 25 uM after 24 hrs by Thioflavin T based fluorometric assay relative to control", "outline": "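Aβ1-42 (25 µM) and Cu2+ (25 µM) in HEPES buffer (20 mM, pH 6.6, 150 mM NaCl), with or without compound (25 µM final), incubated 24 h at 37 °C. ThT (5 µM) in glycine-NaOH, pH 8.5, added and fluorescence read. Triplicate; three independent experiments.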"}, "[10]": {"molecular_target": "Acetylcholinesterase (Electrophorus electricus, UniProt O42275)", "sequence (O42275 whole entry)": "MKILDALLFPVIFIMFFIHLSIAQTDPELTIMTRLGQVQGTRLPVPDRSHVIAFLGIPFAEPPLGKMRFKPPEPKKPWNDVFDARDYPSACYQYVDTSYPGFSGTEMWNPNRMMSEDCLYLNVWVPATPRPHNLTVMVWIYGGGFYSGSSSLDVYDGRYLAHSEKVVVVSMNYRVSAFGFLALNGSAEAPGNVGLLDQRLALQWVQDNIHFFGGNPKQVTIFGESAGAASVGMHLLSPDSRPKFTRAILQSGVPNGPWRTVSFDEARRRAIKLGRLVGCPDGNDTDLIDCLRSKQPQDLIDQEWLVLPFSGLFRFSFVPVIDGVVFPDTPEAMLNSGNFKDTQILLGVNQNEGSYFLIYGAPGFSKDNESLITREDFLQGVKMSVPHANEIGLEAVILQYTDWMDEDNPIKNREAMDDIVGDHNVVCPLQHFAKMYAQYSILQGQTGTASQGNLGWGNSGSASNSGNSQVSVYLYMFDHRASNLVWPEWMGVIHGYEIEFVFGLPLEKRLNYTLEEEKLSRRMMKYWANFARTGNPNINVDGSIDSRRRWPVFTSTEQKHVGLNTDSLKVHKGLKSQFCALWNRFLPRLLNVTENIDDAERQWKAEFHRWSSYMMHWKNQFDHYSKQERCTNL", "experiment": "Inhibition of electric eel AChE using acetylthiocholine iodide as substrate after 15 mins by Ellman's method"}, "[11]": {"experiment": "Anti-inflammatory activity in […] cells assessed as inhibition of LPS-stimulated NO release at 2.5 uM preincubated for 30 mins followed by LPS stimulation and measured after 24 hrs by Griess reagent based assay relative to control", "type": "functional", "settings": "BV-2", "outline": "as §1"}, "[12]": {"species": "Homo sapiens", "experiment": "Anti-inflammatory activity in […] cells assessed as inhibition of LPS-stimulated NO release preincubated for 30 mins followed by LPS stimulation and measured after 24 hrs by Griess reagent based assay", "type": "functional, cell-based"}, "[13]": {"molecular_target": "T1, Amyloid-beta precursor protein", "experiment": "Inhibition of human amyloid beta (1 to 42) self-induced aggregation at 25 uM after 24 hrs by Thioflavin T based fluorometric assay relative to control", "outline": "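Aβ1-42 (25 µM final) incubated with compound (25 µM final) in 50 mM phosphate buffer, pH 7.4, for 24 h at 37 °C under a sealing film. ThT (5 µM) in 50 mM glycine-NaOH, pH 8.5, then added and fluorescence measured. Triplicate; mean ± SD of three independent experiments.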"}, "[14]": {"experiment": "Metal chelating activity assessed as compound-Zn2+ complex formation at 37.5 uM after 30 mins by UV spectrometry method", "outline": "as §2"}, "[15]": {"experiment": "Disaggregation of Cu2+ induced preformed fibrils of human amyloid beta (1 to 42) at 25 uM after 24 hrs by Thioflavin T based fluorometric assay relative to control", "outline": "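Aβ1-42 (25 µM) with Cu2+ (25 µM) in HEPES buffer pre-aggregated 24 h at 37 °C. Compound (25 µM) then added for a further 24 h at 37 °C. Fibril content measured by ThT fluorescence (glycine-NaOH, pH 8.5). Triplicate; three independent experiments.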"}}, "note": "pIC50: −log10 of the molar value. Activity calls are given as the source filed them. No cut-off for these calls is given here."}
{"smiles": "CCN(CCCCNC(=O)c1cc(O)c(C(=O)NCCCCN(CC)Cc2ccccc2OC)cc1O)Cc1ccccc1OC", "values": [{"measurement": "inhibition at 10 µM", "setting": "[1]", "result": 58.3, "unit": "%"}, {"measurement": "pIC50", "setting": "[2]", "result": 5.52}, {"measurement": "Activity", "setting": "[3]", "result": 1.9, "unit": "molar ratio"}, {"measurement": "inhibition", "setting": "[4]", "result": "Active"}, {"measurement": "Activity", "setting": "[5]", "result": "Active"}, {"measurement": "Activity", "setting": "[6]", "result": 75.2, "unit": "%"}, {"measurement": "inhibition", "setting": "[7]", "result": "inactive"}, {"measurement": "pIC50", "setting": "[8]", "result": 6.25}, {"measurement": "inhibition", "setting": "[9]", "result": 71.7, "unit": "%"}, {"measurement": "pIC50", "setting": "[10]", "result": 5.29}, {"measurement": "inhibition at 2.5 µM", "setting": "[11]", "result": 30, "unit": "%"}, {"measurement": "inhibition", "setting": "[12]", "result": "Dose-dependent effect"}, {"measurement": "inhibition", "setting": "[13]", "result": 96.2, "unit": "%"}, {"measurement": "Activity", "setting": "[14]", "result": "inactive"}, {"measurement": "Activity", "setting": "[15]", "result": 77.2, "unit": "%"}]}
